Data reported in ChEMBL document CHEMBL3994577, “New amphiphilic neamine conjugates bearing a metal binding motif active against MDR E. aerogenes Gram-negative bacteria” (2017).
Converted amounts (≈) assume the structure as drawn. The source made the active and inactive calls. The calls are words filed in the database; no cut-off is given here. Bridge positions count the residues as written; N and C are the ends. Square brackets hold non-standard residues; d marks the D form. Peptide text beside a SMILES is read from it. * marks the point of attachment. βNA = c1ccc2cc(N*)ccc2c1; Dab = NCC[C@H](N)C(=O)O

What was measured:
Klebsiella aerogenes [1] = test: Antibacterial activity against multidrug resistant Enterobacter aerogenes EA289 over-expressing AcrAB-TolC after 18 hrs in presence of polymyxin B nonapeptide by broth dilution method; type: functional; details: EA289, 18 h
In short: (§1)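 Broth microdilution in MH broth. Inoculum 2x10⁵ cfu per well, with two-fold serial dilutions of compound from DMSO stocks (final DMSO ≤0.5%). MIC is the lowest concentration with no visible growth after 18 h at 37°C. Values are means of at least three independent experiments, in µM. Strains grown at 37°C; EA298 kept with kanamycin 50 µg.mL^-1.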

Escherichia coli [2] = test: Antibacterial activity against AcrAB deficient Escherichia coli AG100A after 18 hrs in presence of polymyxin B nonapeptide by broth dilution method; type: functional
Escherichia coli [3] = test: Antibacterial activity against wild type Escherichia coli AG100 after 18 hrs by broth dilution method; type: functional; details: AG100, 18 h
In short: (§2)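 Broth microdilution MIC in MH broth with two-fold serial dilutions of compounds from DMSO solutions (final DMSO ≤ 0.5%). Inoculum was 2x10⁵ cfu per 200 µL, incubated 18 h at 37°C. MIC was the lowest concentration with no visible growth, given as the mean of at least three independent experiments, in µM. AG100A was grown with kanamycin (50 µg.mL^-1).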

Klebsiella aerogenes [4] = test: Antibacterial activity against Enterobacter aerogenes EA298 TolC deficient after 18 hrs in presence of polymyxin B nonapeptide by broth dilution method; details: EA298, 18 h
Klebsiella aerogenes [5] = test: Antibacterial activity against multidrug resistant Enterobacter aerogenes EA289 over-expressing AcrAB-TolC after 18 hrs by broth dilution method; type: functional; details: EA289, 18 h; in short: as §1
Klebsiella aerogenes [6] = test: Induction of membrane permeability in multidrug resistant Enterobacter aerogenes EA289 over-expressing AcrAB-TolC assessed as increase in nitrocefin hydrolysis measured for 1 hr in presence of CCCP; type: functional
In short: (§3)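 EA289 grown to exponential phase (OD600 0.5), washed in PPB (K₂HPO₄ 20 mM, MgCl₂ 1 mM, pH 7), adjusted to OD 0.375. Cells mixed with two-fold dilutions of compound (final 2–64 µM) plus CCCP 3.3 µM at 37°C. Nitrocefin added at t=0; OD490 followed for 1 h. Duplicate or triplicate.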

Klebsiella aerogenes [7] = test: Antibacterial activity against Enterobacter aerogenes EA298 TolC deficient after 18 hrs by broth dilution method; details: EA298, 18 h
Escherichia coli [8] = test: Antibacterial activity against AcrAB deficient Escherichia coli AG100A after 18 hrs by broth dilution method; type: functional; in short: as §2
Escherichia coli [9] = test: Antibacterial activity against wild type Escherichia coli AG100 after 18 hrs in presence of polymyxin B nonapeptide by broth dilution method; type: functional; details: AG100, 18 h
Klebsiella aerogenes [10] = test: Induction of membrane permeability in multidrug resistant Enterobacter aerogenes EA289 over-expressing AcrAB-TolC assessed as nitrocefin hydrolysis at 64 uM after 1 hr in presence of CCCP relative to control; type: functional; parameters: scale not given: the % may be the effect or the level left; in short: as §3
Klebsiella aerogenes [11] = test: Decrease in 1,2'-DiNaphtylAmine efflux in multidrug resistant Enterobacter aerogenes EA289 over-expressing AcrAB-TolC at 8 to 16 uM after 18 hrs measured every 4 sec for 6 mins in presence of glucose by fluorescence assay; type: functional
In short: (§4)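 EA289 grown 24 h at 37°C, washed and resuspended in PPB at OD600 0.25. Cells loaded with 1,2'-DNA 32 µM plus CCCP 5 µM for 18 h at 37°C in the dark, washed, then mixed with compound (final 0.5–128 µM) at 37°C. Fluorescence (ex 370/em 420 nm) read every 4 s for 6 min. Glucose added at cycle 20 (~100 s) to start efflux.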

Klebsiella aerogenes [12] = test: Decrease in 1,2'-DiNaphtylAmine efflux in multidrug resistant Enterobacter aerogenes EA289 over-expressing AcrAB-TolC up to 128 uM after 18 hrs measured every 4 sec for 6 mins in presence of glucose by fluorescence assay
Klebsiella aerogenes [13] = test: Decrease in 1,2'-DiNaphtylAmine efflux in multidrug resistant Enterobacter aerogenes EA289 over-expressing AcrAB-TolC at 32 uM after 18 hrs measured every 4 sec for 6 mins in presence of glucose by fluorescence assay; type: functional; in short: as §4
Klebsiella aerogenes [14] = test: Induction of membrane permeability in multidrug resistant Enterobacter aerogenes EA289 over-expressing AcrAB-TolC assessed as nitrocefin hydrolysis at 0.75 to 48 uM after 1 hr in presence of CCCP; type: functional
Klebsiella aerogenes [15] = test: Decrease in 1,2'-DiNaphtylAmine efflux in multidrug resistant Enterobacter aerogenes EA289 over-expressing AcrAB-TolC up to 32 uM after 18 hrs measured every 4 sec for 6 mins in presence of glucose by fluorescence assay; type: functional; in short: as §4
Klebsiella aerogenes [16] = test: Induction of membrane permeability in multidrug resistant Enterobacter aerogenes EA289 over-expressing AcrAB-TolC assessed as nitrocefin hydrolysis at 3 uM up to 20 mins in presence of CCCP relative to control; type: functional; in short: as §3
Klebsiella aerogenes [17] = test: Induction of membrane permeability in multidrug resistant Enterobacter aerogenes EA289 over-expressing AcrAB-TolC assessed as nitrocefin hydrolysis at 32 uM after 50 mins in presence of CCCP relative to control; type: functional; parameters: scale not given: the % may be the effect or the level left; in short: as §3
[18] = Binding affinity to Zn2+ in Muller-Hinton broth at 50 uM by ESI-MS analysis
In short: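 Free ligand incubated in Mueller Hinton broth, the medium used for the antibacterial assays, then analysed by positive-ion ESI mass spectrometry for metal-bound species. […] Preformed Zn(II) and Cu(II) complexes were incubated in MH under the same conditions to check their stability.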

| Compound | MIC (Klebsiella aerogenes [1]) [µM] | MIC (Escherichia coli [2]) [µM] | MIC (Escherichia coli [3]) [µM] | MIC (Klebsiella aerogenes [4]) [µM] | MIC (Klebsiella aerogenes [5]) [µM] | Activity (Klebsiella aerogenes [6]) | MIC (Klebsiella aerogenes [7]) [µM] | MIC (Escherichia coli [8]) [µM] | MIC (Escherichia coli [9]) [µM] | also measured |
| --- | --- | --- | --- | --- | --- | --- | --- | --- | --- | --- |
| NCCCCCCO[C@@H]1[C@@H](OCc2ccc3ccccc3c2)[C@H](N)C[C@H](N)[C@H]1O[C@H]1O[C@H](CN)[C@@H](OCc2ccc3ccccc3c2)[C@H](OCc2ccc3ccccc3c2)[C@H]1N | 16 to 32 | 4 | 8 (≈ 6.74 µg/mL) | 4 to 8 | 16 (≈ 13.5 µg/mL) | Dose-dependent effect | 4 (≈ 3.37 µg/mL) | 8 (≈ 6.74 µg/mL) | 8 | – |
| NC[C@H]1O[C@H](O[C@H]2[C@H](O)[C@@H](O)[C@H](N)C[C@@H]2N)[C@H](N)[C@@H](O)[C@@H]1O [NEAMINE] | 16 | 128 | 16 to 32 (≈ 5.16 to 10.3 µg/mL) | > 128 | 32 (≈ 10.3 µg/mL) | – | > 128 | 128 (≈ 41.3 µg/mL) | 8 | – |
| CC(C)(O/N=C(\C(=O)N[C@@H]1C(=O)N2C(C(=O)[O-])=C(C[n+]3ccccc3)CS[C@H]12)c1csc(N)n1)C(=O)O [CEFTAZIDIME] | – | – | 0.5 (≈ 0.273 µg/mL) | – | > 128 | – | > 128 | 0.25 (≈ 0.137 µg/mL) | – | – |
| NC[C@H]1O[C@H](O[C@H]2[C@H](OCCCCCCNC(=O)CCCCN(Cc3ccccn3)Cc3ccccn3)[C@@H](OCc3ccc4ccccc4c3)[C@H](N)C[C@@H]2N)[C@H](N)[C@@H](OCc2ccc3ccccc3c2)[C@@H]1OCc1ccc2ccccc2c1 | 8 | 2 to 4 | 8 to 16 (≈ 8.99 to 18 µg/mL) | 4 to 8 | 16 (≈ 18 µg/mL) | Dose-dependent effect | 8 (≈ 8.99 µg/mL) | 8 to 16 (≈ 8.99 to 18 µg/mL) | 4 | Activity (Klebsiella aerogenes [10]): 60%; Activity (Klebsiella aerogenes [11]): Active |
| O=C(N[C@H](CO)[C@H](O)c1ccc([N+](=O)[O-])cc1)C(Cl)Cl [CHLORAMPHENICOL] | – | – | 8 (≈ 2.59 µg/mL) | – | > 128 | – | 32 (≈ 10.3 µg/mL) | 1 (≈ 0.323 µg/mL) | – | – |
| N=C(N)NCCC[C@H](NC(=O)[C@@H](N)Cc1ccccc1)C(=O)Nc1ccc2ccccc2c1 (H-Phe-Arg-βNA) | – | – | – | – | – | – | – | – | – | Activity (Klebsiella aerogenes [12]): inactive |
| CN1CCN(c2c(F)cc3c(=O)c(C(=O)O)cn(CCF)c3c2F)CC1 [FLEROXACIN] | – | – | 0.5 (≈ 0.185 µg/mL) | – | > 128 | – | 16 (≈ 5.91 µg/mL) | 0.125 (≈ 0.0462 µg/mL) | – | – |
| O=C(O)c1cn(C2CC2)c2cc(N3CCNCC3)c(F)cc2c1=O [CIPROFLOXACIN] | – | – | 0.125 (≈ 0.0414 µg/mL) | – | 64 (≈ 21.2 µg/mL) | – | 8 (≈ 2.65 µg/mL) | 0.03 (≈ 0.00994 µg/mL) | – | – |
| NC[C@H]1O[C@H](O[C@H]2[C@H](OCCCCCCNC(=O)CCCC(=O)N3CCCNCCNCCCNCC3)[C@@H](OCc3ccc4ccccc4c3)[C@H](N)C[C@@H]2N)[C@H](N)[C@@H](OCc2ccc3ccccc3c2)[C@@H]1OCc1ccc2ccccc2c1 | 8 | 1 to 2 | 4 (≈ 4.55 µg/mL) | 2 | 4 to 16 (≈ 4.55 to 18.2 µg/mL) | Dose-dependent effect | 2 to 4 (≈ 2.28 to 4.55 µg/mL) | 2 (≈ 2.28 µg/mL) | 2 | Activity (Klebsiella aerogenes [11]): Active |
| NC[C@H]1O[C@H](O[C@H]2[C@H](OCCCCCCNC(=O)CCCC(=O)Nc3cccc(CN(Cc4ccccc4)Cc4ccccc4)c3)[C@@H](OCc3ccc4ccccc4c3)[C@H](N)C[C@@H]2N)[C@H](N)[C@@H](OCc2ccc3ccccc3c2)[C@@H]1OCc1ccc2ccccc2c1 | 128 | 32 | 128 (≈ 159 µg/mL) | 32 to 64 | 128 (≈ 159 µg/mL) | Dose-dependent effect | 64 to 128 (≈ 79.4 to 159 µg/mL) | 32 to 128 (≈ 39.7 to 159 µg/mL) | 32 to 64 | Activity (Klebsiella aerogenes [10]): 20%; Activity (Klebsiella aerogenes [13]): Active |
| [N-]=[N+]=NCCCCCCO[C@@H]1[C@@H](OCc2ccc3ccccc3c2)[C@H](N)C[C@H](N)[C@H]1O[C@H]1O[C@H](CN)[C@@H](OCc2ccc3ccccc3c2)[C@H](OCc2ccc3ccccc3c2)[C@H]1N | 8 to 32 | 16 | 32 (≈ 27.8 µg/mL) | 32 | 16 (≈ 13.9 µg/mL) | – | 16 (≈ 13.9 µg/mL) | 32 (≈ 27.8 µg/mL) | 32 | – |
| CC(C)C[C@@H]1NC(=O)[C@@H](Cc2ccccc2)NC(=O)[C@H](CCN)NC(=O)[C@@H](NC(=O)[C@H](CCN)NC(=O)[C@@H](N)[C@@H](C)O)CCNC(=O)[C@H]([C@@H](C)O)NC(=O)[C@H](CCN)NC(=O)[C@H](CCN)NC1=O (H-T[Dab][Dab][Dab][dF]L[Dab][Dab]T; lactam 3-C) | – | – | – | – | – | – | – | – | – | Activity (Klebsiella aerogenes [14]): inactive |
| N#CC(C#N)=NNc1cccc(Cl)c1 | – | – | – | – | – | – | – | – | – | Activity (Klebsiella aerogenes [15]): Active |
| POLYMYXIN B | – | – | – | – | – | – | – | – | – | Activity (Klebsiella aerogenes [16]): Active |
| NC[C@H]1O[C@H](O[C@H]2[C@H](OCCCCCCNC(=O)CCCC(=O)Nc3cccc(CN(Cc4ccccn4)Cc4ccccn4)n3)[C@@H](OCc3ccc4ccccc4c3)[C@H](N)C[C@@H]2N)[C@H](N)[C@@H](OCc2ccc3ccccc3c2)[C@@H]1OCc1ccc2ccccc2c1 | 4 to 8 | 2 | 2 to 4 (≈ 2.49 to 4.97 µg/mL) | 2 | 4 (≈ 4.97 µg/mL) | Dose-dependent effect | 2 to 8 (≈ 2.49 to 9.95 µg/mL) | 2 (≈ 2.49 µg/mL) | 2 to 4 | Activity (Klebsiella aerogenes [17]): 90%; Activity (Klebsiella aerogenes [11]): Active; Activity [18]: Active |
